High-throughput results: PubChem BioAssay, several laboratories
In the library only some 3.7% were active in any assay of this set; here they are far more common.
HMGR II inh: inhibitors of E. faecalis class II HMGR, primary screen, biochemical, Enterococcus faecalis; purified E. faecalis HMGR, NADPH absorbance 340 nm kinetic; inhibition, % at 10 µM; actives 0.41% (n = 190,000); AID 1066, 2008;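 active = inhibition above a set limit, the median over all tested compounds plus 3 SD, cut at about 9.5% in these data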;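 note: enzyme runs in reverse so mevalonate oxidation gives rising NADPH absorbance; 0% = complete reaction with DMSO and 100% = background rate lacking mevalonate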
Yeast growth inh: growth inhibitors of yeast BB579 in restrictive medium, primary screen, yeast lifespan-shortening project, S. cerevisiae; OD615, 48 h; inhibition, % at 10 µM; actives 0.51% (n = 140,000); AID 804, 2007;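 active = inhibition above a set limit, 3 SD over the mean compound inhibition, cut at about 44% in these data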
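Material: Saccharomyces cerevisiae DeaD strain BB579, replicative lifespan model yeast; buffer or medium: CSMM-D restrictive synthetic medium containing dextrose (glucose); compound: 10 µM single dose, DMSO 0.25%; timing: 48 h compound exposure at 30 °C after 4 h preincubation; signal: turbidity as optical density at 615 nm; benchmarks: positive control amphotericin B 10 µg/mL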
RAM inhibit: inhibitors of the yeast RAM network, primary screen, dse1pr::URA3 reporter, 5-FOA selection. actives 1.8% (n = 190,000). S. cerevisiae dse1pr::URA3 reporter, 5-FOA growth OD615, 2 d; analog-sensitive cbk1-as2 kinase mutant strain. inhibition, % at 50 µM;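 active = inhibition above a set limit, 3 SD over mean compound inhibition, cut at about 8.4% in these data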;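 note: 0% = DMSO-only wells with no growth and 100% = 10 µM 1-NA-PP1 full growth; inhibition rescues growth on 5-FOA so higher OD means more RAM inhibition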
Insulin prom inh: inhibitors of insulin promoter-driven GFP, primary screen, imaging, TRM-6 cells (human fetal islet line), eGFP reporter, cell count; reporter expression induced with tamoxifen; inhibition, % at 2 µM; actives 0.9% (n = 130,000);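 active = inhibition above the mean plus 3 SD, with well images judged a real hit on visual review, cut at about 60% in these data, passing the limit was not always enough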
Yeast lifespan up: compounds extending yeast replicative lifespan, primary screen, S. cerevisiae, OD615; S. cerevisiae growth with nicotinamide; deaD strain in restrictive glucose medium; inhibition of the nicotinamide effect, % at 10 µM; actives 0.68% (n = 130,000); AID 775, 2007;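 active = inhibition above a set limit, placed 3 SD over the median of all compounds, cut at about 26% in these data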;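 note: 0% = nicotinamide-treated wells and 100% = cells grown without nicotinamide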
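Assay system: DeaD-strain S. cerevisiae. Medium: CSMM-D glucose medium, restrictive. Reagent: nicotinamide, 1.5 mM, co-present with compound. Compound: 10 µM single point, 0.25% DMSO. Schedule: culture preincubation 4 h, compound exposure 48 h, both 30 °C. Detection: absorbance at 615 nm.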
RAM 5-FOA: 5-FOA growth of efflux-deficient control yeast, dose response, counter-screen for RAM network inhibitor project, S. cerevisiae, OD615; shares compounds with RAM inhibit; S. cerevisiae efflux-deficient reporter strain, 5-FOA growth OD615, 2 days; max inhibition, %; 1,200 tested, under 10 active; call rule not given here;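 note: plate controls were vehicle for no effect and reference inhibitor for full effect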
* marks the source's active call; other numbers are inactive results; . = no result given.

SMILES | HMGR II inh | Yeast growth inh | RAM inhibit | Insulin prom inh | Yeast lifespan up | RAM 5-FOA
CSc1ccc(/C=C/C(=O)c2ccc(NC(=O)Cc3ccccc3)cc2)cc1 | -1.6 | -70.4 | 14.0* | -3.3 | -19.9 | 6.0
COC(=O)/C(=C\Nc1ccc(Cl)c2ccccc12)c1ncc(C(F)(F)F)cc1Cl | -7.3 | -39.6 | 2.5 | -78.6 | -6.5 | .
COCCCNC(=O)/C=C/c1c(Cl)cccc1Cl | -1.8 | -24.2 | 0.9 | 31.6 | -5.9 | .
C=C(C)C1CC=C(C)/C(=N\NC(=S)Nc2ccc(C)cc2)C1 (stereo not given) | 4.0 | 3.6 | 17.2* | 5.9 | 2.3 | 1.6
O=C(NCc1ccccc1)c1ccc(S(=O)(=O)N2CCCc3ccccc32)cc1 | -1.9 | -70.4 | 12.2* | -4.7 | -22.2 | 3.3
O=c1[nH]ncc2c3ccccc3n(Cc3ccc(F)cc3)c12 | 1.8 | -44.4 | 3.4 | 0.0 | -7.5 | .
COc1ccccc1N(CC(O)COc1ccccc1)S(=O)(=O)c1ccccc1 (stereo not given) | 1.3 | -44.2 | 5.0 | 18.8 | 8.8 | .
Cc1ccc(S(=O)(=O)Nc2cccc(Cl)c2)cc1NC(=O)c1cccnc1 | -1.4 | . | 0.2 | . | . | .
COc1ccccc1N(CC(O)COc1c(C)cc(C)cc1C)S(=O)(=O)c1ccccc1 (stereo not given) | -0.2 | -31.0 | 11.8* | -43.8 | 6.9 | 5.5
O=C(c1ccco1)n1nc(-c2cccnc2)nc1NCc1ccco1 | -7.2 | . | 2.4 | -25.0 | . | .
CCO[C@H]1OC(C(=O)N2CCOCC2)=C[C@@H](c2coc3ccccc3c2=O)[C@@H]1CCCO | 2.8 | . | 0.0 | . | . | .
Cc1ccsc1/C=C/c1ccc2cccc(O)c2n1 | -1.8 | 17.3 | 0.9 | 3.5 | -5.7 | .
CNS(=O)(=O)c1ccc2c(c1)oc(=O)c1cc(S(=O)(=O)NC)ccc12 | 0.3 | . | 3.1 | 42.9 | . | .
COC(=O)C1=CN(Cc2cccs2)C=C(C(=O)OC)C1c1cccc(Cl)c1 | 1.8 | . | 13.3* | . | . | 2.5
O=C(CSc1nnc(-c2cccnc2)n1Cc1ccco1)NCc1ccc2c(c1)OCO2 | -3.0 | -9.3 | 3.0 | -284.6 | -16.1 | .
Cc1cc(C(C)(C)C)oc1C(=O)N(CC(=O)NC1CCCC1)Cc1ccccc1 | 4.6 | -30.9 | 3.0 | . | 4.9 | .
O=C(OCc1cncs1)c1ccccc1Cl | 3.6 | . | 1.9 | . | . | .
COc1ccccc1NC(=O)c1ccc(NC(=O)COC(=O)CCC2CCCC2)cc1 | -3.0 | -32.1 | 14.5* | 18.8 | -3.3 | 3.1
C=CCNC(=O)COc1cc(C)cc(C)c1C | -2.8 | . | 0.4 | . | . | .
C=CCSc1nnc(-c2ccc([N+](=O)[O-])cc2)o1 | -3.9 | . | 1.2 | . | . | .
Cc1nc(C)c(NC(=O)N2CCc3ccccc32)cc1NC(=O)N1CCc2ccccc21 | -3.7 | -43.4 | 12.0* | 18.2 | -6.7 | 3.1
Cc1cccc(C(=O)OCc2cncs2)c1 | -2.9 | . | 0.4 | . | . | .
COCCNC(=O)C(c1ccc(C)o1)N(Cc1ccc(F)cc1)C(=O)Cn1nnc2ccccc21 (stereo not given) | -2.7 | -16.6 | 1.9 | -77.8 | -7.5 | .
COc1ccc(CCNC(=O)COC(=O)c2cc(OC)c(OC)cc2OC)cc1OC | -2.0 | . | 0.8 | 9.1 | . | .
O=[N+]([O-])c1ccc(-c2nnc(-c3ccccc3)c(NCCCO)n2)cc1 | 1.9 | -41.3 | 12.7* | -29.4 | -4.1 | 2.2
SMILES | HMGR II inh | Yeast growth inh | RAM inhibit | Insulin prom inh | Yeast lifespan up | RAM 5-FOA
Cc1ccc(C(=O)N/C(=C\c2cccc([N+](=O)[O-])c2)C(=O)OCN2C(=O)c3ccccc3C2=O)cc1 | -1.1 | -21.7 | 1.9 | 41.4 | -0.6 | .
CCOC(=O)c1c(C)[nH]c(N=Nc2ccccc2C)c1C | -7.9 | -6.7 | 19.6* | 28.6 | -10.8 | 4.8
c1ccc2c(c1)oc1c(Nc3ccc4c(c3)OCO4)ncnc12 | -6.8 | -53.2 | 3.6 | 15.2 | -8.3 | .
COc1cccc(C(=O)CSc2nnc(-c3cc(OC)c(OC)c(OC)c3)o2)c1 | 0.5 | -61.6 | 13.3* | . | -4.8 | 3.0
O=C(c1cccs1)N1CCN(Cc2cccc([N+](=O)[O-])c2)CC1 | 2.6 | -12.9 | 0.1 | 17.6 | 0.7 | .
Cc1ccc(NC(=O)c2ccccc2F)cc1S(=O)(=O)N1CCCCCC1 | -4.7 | . | 13.1* | 0.0 | . | 1.7
Cc1[nH]nc(-c2ccc(O)cc2O)c1Oc1ccccc1 | -3.8 | -27.2 | 0.0 | . | -5.8 | .
O=C(c1cccc(C(F)(F)F)c1)N(c1ccccn1)C1CCCCC1 | -7.1 | . | 0.1 | . | . | .
CCOc1c(Cl)cc(C(=O)Nc2ccccc2-c2ccccc2)cc1Cl | 6.0 | -28.6 | 13.9* | . | -16.9 | 5.2
COc1ccc(CN2CCN(Cc3cccn3-c3ncccn3)CC2CCO)c(C)c1C (stereo not given) | 1.6 | . | 0.4 | . | . | .
Cn1c(CN2CCCC(C(=O)c3ccc4c(c3)OCO4)C2)nc2ccccc21 (stereo not given) | 0.4 | . | 2.0 | . | . | .
CCCOc1cccc(C(=O)NC(=S)Nc2cccc(C(F)(F)F)c2)c1 | -6.0 | -20.1 | 12.1* | 10.7 | -9.3 | 2.8
Cc1[nH]nc2c1/C(=N\O)CC(C)(C)C2 | -1.9 | -0.9 | 1.0 | . | -14.9 | .
CCCCN(CC(=O)NCc1ccc(Cl)cc1)S(=O)(=O)c1ccc2c(c1)OCCO2 | -4.1 | -59.4 | 13.3* | -7.7 | 11.3 | 3.3
Cc1ccc(NC(=O)CCSc2nnnn2-c2ccc3c(c2)OCO3)cc1C | -2.2 | -49.2 | 11.6* | -10.3 | -8.0 | 2.4
COc1cc(S(=O)(=O)N(Cc2cccnc2)Cc2ccco2)ccc1-n1cnnn1 | 0.5 | -51.3 | 0.9 | 30.8 | -11.2 | .
COc1ccccc1NC(=O)N1CCN(C)CC1 | -0.8 | . | 0.5 | . | . | .
C=CCOc1cccc(/C=C2\C(=O)N(Cc3ccc(C)cc3)C(C)=C2C(=O)OC)c1 | 3.1 | -19.9 | 17.8* | . | 7.1 | 4.2
NS(=O)(=O)c1cccc(NC(=O)COC(=O)/C(=C/c2cccs2)c2cccs2)c1 | -1.1 | -14.1 | 5.3 | 21.6 | -1.5 | .
Cc1ccc(C)c(NC(=O)C2CCCN2/C=C/C(=O)C(F)(F)F)c1 (stereo not given) | -3.3 | -11.6 | 0.0 | . | 1.1 | .
CCOC(=O)C1=C(NC(=S)NC(=O)c2ccccc2)c2ccccc2CC1C(C)C (stereo not given) | -1.3 | -43.4 | 11.7* | 16.7 | -9.2 | 3.4
COC(=O)Cc1ccc(N(Cc2ccccc2F)S(=O)(=O)c2ccc(C)cc2)cc1 | -8.4 | -11.3 | 20.0* | -50.0 | 10.2 | 2.5
